The source of these data is ChEMBL document CHEMBL3526074, “Effects of the CYP2B6*6 allele on catalytic properties and inhibition of CYP2B6 in vitro: implication for the mechanism of reduced efavirenz metabolism and other CYP2B6 substrates in vivo” (Drug Metab Dispos, 2012).

What all share (format): ADME
Data set [1] is described as follows: Inhibition of CYP2B6 variant in human liver microsomes harboring CYP2B6*6/*6 genotype assessed as 8-hydroxyefavirenz formation using efavirenz as substrate after 15 mins by LC/MS/MS analysis. A general note: Liver microsomes are vesicles of endoplasmic reticulum, rich in cytochrome P450 enzymes.
Data set [2] in a line: Inhibition of CYP2B6 variant in human liver microsomes harboring CYP2B6*1/*6 genotype assessed as 8-hydroxyefavirenz formation using efavirenz as substrate after 15 mins by LC/MS/MS analysis.
Data set [3] is described as follows: Inhibition of CYP2B6 variant in human liver microsomes harboring CYP2B6*1/*1 genotype assessed as 8-hydroxyefavirenz formation using efavirenz as substrate after 15 mins by LC/MS/MS analysis.
Data set [4] can be described thus: Drug metabolism in microsomes expressing CYP2B6.6 (unknown origin) assessed as enzyme-mediated 8-hydroxyefavirenz metabolite formation after 15 mins by HPLC/UV system in absence of Cyt b5 coexpression. As to conditions: human, 0.25 h. Put shortly: (§1)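 Microsomes with cDNA-expressed CYP2B6.1 or CYP2B6.6 plus POR, no Cyt b5 (15 pmol P450). Efavirenz 1–200 µM in 200 mM phosphate pH 7.4 with NADPH-regenerating system, 15 min at 37°C. 8-hydroxyefavirenz by HPLC, rate per pmol P450.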

A short description of data set [5]: Drug metabolism in human liver microsomes harboring CYP2B6*1/*1 genotype assessed as CYP2B6 variant-mediated 8-hydroxyefavirenz metabolite formation after 15 mins by LC/MS/MS analysis. To be noted: 0.25 h. In a few lines:
(§2)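 Genotyped human liver microsomes (5 donors per genotype), 0.25 mg/ml, with efavirenz 1–200 µM in 200 mM potassium phosphate pH 7.4. Prewarmed 5 min at 37°C, started with NADPH-regenerating system, 15 min, stopped on ice with acetonitrile. 8-hydroxyefavirenz measured by LC/MS/MS, duplicate incubations. Km and Vmax from single-site Michaelis-Menten nonlinear fit; Clint = Vmax/Km; mean ± S.D. across 5 HLMs.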

Data set [6] can be described thus: Drug metabolism in microsomes expressing CYP2B6.6 (unknown origin) assessed as enzyme-mediated 8-hydroxyefavirenz metabolite formation measured per pmol of P450 after 15 mins by HPLC/UV system in absence of Cyt b5 coexpression. To be noted: human, 0.25 h. Put shortly: as §1
A short description of data set [7]: Drug metabolism in microsomes expressing CYP2B6.1 (unknown origin) assessed as enzyme-mediated 8-hydroxyefavirenz metabolite formation after 15 mins by HPLC/UV system in absence of Cyt b5 coexpression. To be noted: human, 0.25 h. Put shortly:
as §1

The nature of data set [8]: Drug metabolism in microsomes expressing CYP2B6.6 (unknown origin) assessed as enzyme-mediated 8-hydroxyefavirenz metabolite formation measured per pmol of P450 after 15 mins by HPLC/UV system in presence of Cyt b5 coexpression. To be noted: human, 0.25 h. In a few lines: (§3)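 cDNA-expressed CYP2B6.1 or CYP2B6.6 microsomes coexpressing POR and Cyt b5 (15 pmol), with efavirenz 1–200 µM, NADPH-regenerating system and pH 7.4 phosphate buffer, 15 min at 37°C. 8-hydroxyefavirenz by HPLC, rate per pmol P450. Kinetic constants from single-site Michaelis-Menten fit; three replicates, mean ± S.D.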

Data set [9] is described as follows: Drug metabolism in human liver microsomes harboring CYP2B6*1/*6 genotype assessed as intrinsic clearance for CYP2B6 variant-mediated 8-hydroxyefavirenz metabolite formation measured per mg protein after 15 mins by LC/MS/MS analysis. To be noted: 0.25 h. In a few lines: as §2
Data set [10] can be described thus: Drug metabolism in human liver microsomes harboring CYP2B6*6/*6 genotype assessed as intrinsic clearance for CYP2B6 variant-mediated 8-hydroxyefavirenz metabolite formation measured per mg protein after 15 mins by LC/MS/MS analysis. To be noted: 0.25 h. Put shortly: as §2
The nature of data set [11]: Drug metabolism in human liver microsomes harboring CYP2B6*1/*1 genotype assessed as intrinsic clearance for CYP2B6 variant-mediated 8-hydroxyefavirenz metabolite formation measured per mg protein after 15 mins by LC/MS/MS analysis. As to conditions: 0.25 h. In a few lines:
as §2

Data set [12] is described as follows: Drug metabolism in human liver microsomes harboring CYP2B6*6/*6 genotype assessed as CYP2B6 variant-mediated 8-hydroxyefavirenz metabolite formation measured per mg protein after 15 mins by LC/MS/MS analysis. To be noted: 0.25 h. Put shortly:
as §2

Data set [13] is described as follows: Drug metabolism in microsomes expressing CYP2B6.1 (unknown origin) assessed as enzyme-mediated 8-hydroxyefavirenz metabolite formation measured per pmol of P450 after 15 mins by HPLC/UV system in absence of Cyt b5 coexpression. To be noted: human, 0.25 h. In a few lines:
as §1

The nature of data set [14]: Drug metabolism in microsomes expressing CYP2B6.1 (unknown origin) assessed as enzyme-mediated 8-hydroxyefavirenz metabolite formation measured per pmol of P450 after 15 mins by HPLC/UV system in presence of Cyt b5 coexpression. To be noted: human, 0.25 h. In a few lines: as §3
Data set [15] can be described thus: Drug metabolism in microsomes expressing CYP2B6.1 (unknown origin) assessed as enzyme-mediated 8-hydroxyefavirenz metabolite formation after 15 mins by HPLC/UV system in presence of Cyt b5 coexpression. As to conditions: human, 0.25 h. In a few lines:
as §3

The nature of data set [16]: Drug metabolism in human liver microsomes harboring CYP2B6*1/*6 genotype assessed as CYP2B6 variant-mediated 8-hydroxyefavirenz metabolite formation measured per mg protein after 15 mins by LC/MS/MS analysis. To be noted: 0.25 h. Put shortly: as §2
Data set [17] in a line: Drug metabolism in human liver microsomes harboring CYP2B6*6/*6 genotype assessed as CYP2B6 variant-mediated 8-hydroxyefavirenz metabolite formation after 15 mins by LC/MS/MS analysis. As to conditions: 0.25 h. In a few lines:
as §2

The nature of data set [18]: Drug metabolism in human liver microsomes harboring CYP2B6*1/*1 genotype assessed as CYP2B6 variant-mediated 8-hydroxyefavirenz metabolite formation measured per mg protein after 15 mins by LC/MS/MS analysis. As to conditions: 0.25 h. In a few lines: as §2
Data set [19] is described as follows: Drug metabolism in microsomes expressing CYP2B6.6 (unknown origin) assessed as enzyme-mediated 8-hydroxyefavirenz metabolite formation after 15 mins by HPLC/UV system in presence of Cyt b5 coexpression. As to conditions: human, 0.25 h. Put shortly: as §3
Data set [20] in a line: Drug metabolism in human liver microsomes harboring CYP2B6*1/*6 genotype assessed as CYP2B6 variant-mediated 8-hydroxyefavirenz metabolite formation after 15 mins by LC/MS/MS analysis. As to conditions: 0.25 h. In a few lines: as §2

The structures appear in SMILES notation.

As usually defined, the IC50 is the midpoint of a concentration-inhibition curve. Usually Ki stands for the equilibrium dissociation constant of an inhibitor or competing ligand from its target. In general, Km refers to the substrate concentration at which the rate is half of its maximum. A word on the Vmax: it is the rate approached at saturating substrate.

Consider `C[C@@H](c1ncncc1F)[C@](O)(Cn1cncn1)c1ccc(F)cc1F` [VORICONAZOLE], for which the IC50 in data set [1] came to 160 nM; in [3] it was 400 nM. Besides, in data set [2], the inhibition constant (Ki) is 1550 nM.
For `COC(=O)[C@H](c1ccccc1Cl)N1CCc2sccc2C1` [CLOPIDOGREL], the values for the 50% inhibitory concentration (IC50) in data set [1] and in [3] were 50 nM and 140 nM, respectively.
For `O=C1Nc2ccc(Cl)cc2[C@@](C#CC2CC2)(C(F)(F)F)O1` [EFAVIRENZ], the Km in [4] is 8.8 µM; in [5] it was 11.2 µM; in data set [7], 3.2 µM; in [15], 3.4 µM; in [17], 24 µM; in [19], 6.2 µM. Also, the Michaelis-Menten constant (Km) in [20] is 15.2 µM. Besides, the maximal velocity (Vmax) in data set [6] is recorded as 1.61 pmol/min; in [8], 0.95 pmol/min; in data set [12], 25 pmol/min; in data set [13] it was 1.21 pmol/min; in data set [14], 1.02 pmol/min; in data set [16] it was 100.6 pmol/min. In addition, the maximum rate (Vmax) in [18] was determined as 87.1 pmol/min. Besides, the CLH in data set [9] was determined as 6.4 µL/min/mg; in data set [10], 2.4 µL/min/mg; in data set [11], 14.5 µL/min/mg.
